Reference: ChEMBL document CHEMBL1136016, “Synthesis, biological activity, and molecular modeling investigation of new pyrazolo[4,3-e]-1,2,4-triazolo[1,5-c]pyrimidine derivatives as human A(3) adenosine receptor antagonists” (J Med Chem, 2002)

Tests used:
[1] = biological target: T1, Adenosine receptor A1 (Homo sapiens, UniProt P30542); test: Displacement of [3H]DPCPX from human Adenosine A1 receptor expressed in CHO cells; format: cell-based
T1 sequence (P30542 whole entry): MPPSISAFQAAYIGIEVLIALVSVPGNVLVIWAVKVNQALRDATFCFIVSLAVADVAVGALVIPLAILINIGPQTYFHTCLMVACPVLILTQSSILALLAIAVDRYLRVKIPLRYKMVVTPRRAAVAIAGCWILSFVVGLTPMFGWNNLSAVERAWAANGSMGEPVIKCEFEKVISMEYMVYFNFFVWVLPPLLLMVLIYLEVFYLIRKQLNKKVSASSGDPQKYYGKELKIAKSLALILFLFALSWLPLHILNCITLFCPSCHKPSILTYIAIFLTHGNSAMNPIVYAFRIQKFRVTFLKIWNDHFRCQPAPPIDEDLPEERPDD
Method in brief: (§1)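 Human recombinant A1 receptor in CHO cell membranes, resuspended in 50 mM Tris HCl pH 7.4. Displacement run 120 min at 25 °C with 1 nM [3H]DPCPX, 50 µg protein per assay, and at least six to eight test concentrations. Nonspecific binding defined with CHA. Bound and free separated on glass-fiber filters; filter radioactivity counted. n = 3-6.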

[2] = biological target: T2, Adenosine receptor A2b (Homo sapiens, UniProt P29275); test: Displacement of [3H]DPCPX binding at human Adenosine A2B receptor expressed in HEK293 cells; format: cell-based
T2 sequence (P29275 whole entry): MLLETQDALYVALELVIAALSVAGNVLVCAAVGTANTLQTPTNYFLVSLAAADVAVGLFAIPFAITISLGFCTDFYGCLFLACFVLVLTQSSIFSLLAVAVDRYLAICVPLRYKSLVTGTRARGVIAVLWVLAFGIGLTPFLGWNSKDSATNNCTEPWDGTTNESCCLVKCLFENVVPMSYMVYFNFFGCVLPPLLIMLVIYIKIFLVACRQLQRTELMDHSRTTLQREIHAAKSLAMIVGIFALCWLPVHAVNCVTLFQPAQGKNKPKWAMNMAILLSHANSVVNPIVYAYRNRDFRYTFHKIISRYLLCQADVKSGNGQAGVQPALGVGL
Method in brief: (§2)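 Membranes from HEK-293 cells with human recombinant A2B receptor. Incubation 60 min at 25 °C in 50 mM Tris HCl, 10 mM MgCl2, 1 mM EDTA, 0.1 mM benzamidine, pH 7.4, with 2 IU/mL adenosine deaminase and 40 nM [3H]DPCPX. At least six to eight test concentrations. Nonspecific binding defined with NECA. n = 3-6.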

[3] = biological target: T3, Adenosine receptor A3 (Homo sapiens, UniProt P0DMS8); test: Displacement of […] from human Adenosine A3 receptor expressed in CHO cells; format: cell-based
T3 sequence (P0DMS8 whole entry): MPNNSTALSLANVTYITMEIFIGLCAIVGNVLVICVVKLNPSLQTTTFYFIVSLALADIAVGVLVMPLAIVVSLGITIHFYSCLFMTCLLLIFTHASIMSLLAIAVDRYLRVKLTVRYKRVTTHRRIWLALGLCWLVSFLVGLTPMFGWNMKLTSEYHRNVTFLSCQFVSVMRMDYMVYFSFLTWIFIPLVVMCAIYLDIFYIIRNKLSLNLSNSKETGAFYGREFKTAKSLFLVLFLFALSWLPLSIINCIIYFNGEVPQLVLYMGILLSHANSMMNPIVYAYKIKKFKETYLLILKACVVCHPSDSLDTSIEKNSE
Method in brief: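 Membranes of CHO cells stably expressing human A3 receptor (50 µg protein/assay), incubated in duplicate with 1 nM [3H]MRE3008-F20 in 50 mM Tris HCl, 10 mM MgCl2 (pH 7.4) and six to eight ligand concentrations, 120 min at 4 °C. Nonspecific binding was set with 1 µM MRE3008-F20. Separation was by GF/B filtration and scintillation counting; n = 3-6.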

[4] = biological target: T4, Adenosine receptor A2a (Homo sapiens, UniProt P29274); test: Displacement of [3H]SCH-58261 from human Adenosine A2A receptor expressed in CHO cells; format: cell-based
T4 sequence (P29274 whole entry): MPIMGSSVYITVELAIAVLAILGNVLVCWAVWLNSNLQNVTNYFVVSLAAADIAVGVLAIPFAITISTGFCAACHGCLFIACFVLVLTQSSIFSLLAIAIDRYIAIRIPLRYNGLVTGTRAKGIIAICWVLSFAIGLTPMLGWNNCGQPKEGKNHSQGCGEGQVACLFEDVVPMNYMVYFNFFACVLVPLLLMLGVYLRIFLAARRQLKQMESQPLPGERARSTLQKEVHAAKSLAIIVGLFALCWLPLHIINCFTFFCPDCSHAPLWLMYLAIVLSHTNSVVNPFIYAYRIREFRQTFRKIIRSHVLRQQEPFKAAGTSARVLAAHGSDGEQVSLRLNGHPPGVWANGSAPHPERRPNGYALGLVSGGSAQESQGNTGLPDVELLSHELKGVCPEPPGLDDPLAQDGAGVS
Method in brief: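 Membranes from CHO cells expressing the human receptor (50 µg protein) with [3H]SCH58261 and six to eight competitor concentrations. Incubated 60 min at 25 °C. Nonspecific binding was set with NECA.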

[5] = biological target: Adenosine receptors; A2b & A3 (Homo sapiens) (UniProt P29275+P0DMS8); test: Selectivity ratio (h2B/hA3); format: protein assay
[6] = biological target: Adenosine receptors; A1 & A3 (Homo sapiens) (UniProt P30542+P0DMS8); test: Selectivity ratio (hA1/hA3); format: protein assay
[7] = biological target: T2, Adenosine receptor A2b; test: Displacement of [3H]DPCPX from human Adenosine A2B receptor expressed in HEK293 cells (95% confidence limits); format: cell-based
Method in brief: (§3)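 HEK-293 membranes expressing the human receptor were incubated 60 min at 25 °C. Six to eight test concentrations were used. Nonspecific binding was set with NECA. n = 3-6.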

[8] = biological target: T3, Adenosine receptor A3; test: biochemical
[9] = biological target: T2, Adenosine receptor A2b; test: Displacement of [3H]DPCPX from human Adenosine A2B receptor expressed in HEK293 cells; range 140-186; format: cell-based; method in brief: as §2
[10] = biological target: T1, Adenosine receptor A1; test: Displacement of [3H]DPCPX from human Adenosine A1 receptor expressed in CHO cells; range 294-480; format: cell-based
[11] = biological target: T4, Adenosine receptor A2a; test: Displacement of [3H]SCH-58261 from human Adenosine A2A receptor expressed in HEK293 cells; range 34-50; format: cell-based
[12] = biological target: T3, Adenosine receptor A3; test: biochemical; remark: listed apart in the source
[13] = biological target: T2, Adenosine receptor A2b; test: Displacement of [3H]-DPCPX from human Adenosine A2B receptor expressed in HEK293 cells; range 107-172; format: cell-based; method in brief: as §3
[14] = biological target: T1, Adenosine receptor A1; test: Displacement of [3H]DPCPX from human Adenosine A1 receptor expressed in CHO cells; range 253-401; format: cell-based; method in brief: as §1
[15] = biological target: T4, Adenosine receptor A2a; test: Displacement of [3H]SCH-58261 from human Adenosine A2A receptor expressed in HEK293 cells; range 36-70; format: cell-based
[16] = biological target: T3, Adenosine receptor A3; test: biochemical; remark: listed apart in the source

Row | Compound | Ki [1] [µM] | Ki [4] [µM] | Ratio [5] | Ratio [6] | also measured
1 | CCn1cc2c(nc(NC(=O)Nc3ccc([N+](=O)[O-])cc3)n3nc(-c4ccco4)nc23)n1 | 1.13 | 0.614 | 348 | 1740 | Ki [2]: 0.226 µM; Ki [3]: 0.00065 µM
2 | CCCn1cc2c(nc(NC(=O)Nc3cccc(Cl)c3)n3nc(-c4ccco4)nc23)n1 | – | – | 62.6 | 33 | –
3 | CCn1cc2c(nc(NC(=O)Cc3ccccc3)n3nc(-c4ccco4)nc23)n1 | 0.714 | 0.335 | 156 | 693 | Ki [7]: 0.161 µM; Ki [8]: 0.00103 µM
4 | COc1ccc(NC(=O)Nc2nc3nn(C)cc3c3nc(-c4ccco4)nn23)cc1 | – | – | 1300 | 5480 | –
5 | CCn1cc2c(nc(NC(=O)Nc3ccc(OC)cc3)n3nc(-c4ccco4)nc23)n1 | – | – | 408 | 1710 | –
6 | CCn1cc2c(nc(NC(=O)Nc3cccc(Cl)c3)n3nc(-c4ccco4)nc23)n1 | – | – | 93.7 | 155 | –

Now from value to compound, other results behind:

Row | Ki [1] [µM] | Ki [4] [µM] | Ratio [5] | Ratio [6] | Compound | also measured
7 | – | – | 946 | 925 | CCCCn1cc2c(nc(NC(=O)Nc3ccc(OC)cc3)n3nc(-c4ccco4)nc23)n1 | –
8 | – | – | 555 | 1300 | CCCn1cc2c(nc(NC(=O)Nc3ccc(F)cc3)n3nc(-c4ccco4)nc23)n1 | Ki [9]: 0.161 µM; Ki [10]: 0.376 µM; Ki [11]: 0.042 µM; Ki [12]: 0.00029 µM
9 | – | – | 170 | 398 | CCCCn1cc2c(nc(NC(=O)Nc3ccc(F)cc3)n3nc(-c4ccco4)nc23)n1 | Ki [13]: 0.136 µM; Ki [14]: 0.318 µM; Ki [15]: 0.05 µM; Ki [16]: 0.0008 µM
10 | 1.21 | 1.11 | 377 | 1500 | CCCn1cc2c(nc(NC(=O)Nc3ccc([N+](=O)[O-])cc3)n3nc(-c4ccco4)nc23)n1 | Ki [2]: 0.305 µM; Ki [3]: 0.00081 µM
